Active and inactive are the calls of the source. The calls are words filed in the database; no cut-off is given here.

Experiment [1] is described as follows: Cell cycle arrest in human STS-26T cells assessed as accumulation in S phase at 1 uM after 24 hrs. Format: functional, cell-based. A digest of the protocol:
(§1)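 STS-26T cells were grown in RPMI-1640 with 5% FBS and penicillin/streptomycin at 37 °C under 5% CO2. About 24 h after plating, cells were treated with 1 µM compound, alone or with 1 µM lovastatin, against a DMSO control. After 24 h, DNA content was read by flow cytometry (at least 10^4 events). G1, S and G2/M percentages of the nonapoptotic population came from histogram fitting.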

Experiment [2] can be described thus: Apoptosis in human STS-26T cells at 1 uM after 24 hrs. In kind it is functional.
Experiment [3] in a line: Cell cycle arrest in human STS-26T cells assessed as accumulation in G1 phase at 1 uM after 24 hrs. Format: functional, cell-based. An outline of the steps: as §1
Experiment [4] concerns STS-26T. Put plainly: Growth inhibition of human STS-26T cells at 1 to 5 uM after 24 hrs. Format: functional, cell-based. An outline of the steps: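 STS-26T cultures were plated in medium with 5% FBS and dosed about 24 h later at 1, 3 or 5 µM, alone or with 1 µM lovastatin, against a DMSO vehicle. Cells were harvested at various times by trypsinization and counted with a hemocytometer; viability was judged by trypan blue exclusion. Values are means ± SD of three culture dishes.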

A short description of experiment [5]: Cell cycle arrest in human STS-26T cells assessed as accumulation in G2/M phase at 1 uM after 24 hrs. Format: functional, cell-based. An outline of the steps: as §1
Experiment [6] deals with Protein farnesyltransferase (Rattus norvegicus). Kind of experiment: Inhibition of farnesyltransferase assessed as farnesylation of Dansyl-GCVLS peptide.

In the case of `C=CC/C(=C\COP(=O)(OCc1ccc([N+](=O)[O-])o1)N(C)CCCCCl)CC/C=C(\C)CCC=C(C)C` (centres undefined), the Activity in experiment [1] was found to be 40%; in experiment [2] it was 0.5%; in experiment [3] it was 48%; in experiment [5] it was 12%. The result in experiment [4] was inactive.
For `CC(C)=CCC/C(C)=C/CC/C(=C/COP(=O)(OCc1ccc([N+](=O)[O-])o1)N(C)CCCCCl)CC=C(C)C` (centres undefined), in experiment [4], the result was inactive.
In the case of `CC(C)=CCC/C(C)=C/CC/C(=C/COP(=O)(O)O)C(C)(C)C`, the 50% inhibitory concentration (IC50) in experiment [6] was 0.016 µM.
The same measure, in the same setting: then `C=CC/C(=C\COP(=O)(O)O)CC/C=C(\C)CCC=C(C)C`, with 0.013 µM.
Take `CC(C)=CCC/C(C)=C/CC/C(=C/COP(=O)(OCc1ccc([N+](=O)[O-])o1)N(C)CCCCCl)C(C)(C)C` (centres undefined): in experiment [4], the result was inactive.
Take `CC(C)=CCC/C(C)=C/CC/C(=C/COP(=O)(O)O)CC=C(C)C`: the half-maximal inhibitory concentration (IC50) in experiment [6] was 5 µM.
In the case of `CC[C@H](C)C(=O)O[C@H]1C[C@@H](C)C=C2C=C[C@H](C)[C@H](CC[C@@H]3C[C@@H](O)CC(=O)O3)[C@H]21` [LOVASTATIN], the Activity in experiment [1] is 37%; in experiment [2] it was 0.3%; in experiment [3], 53%; in experiment [5], 10%.

The values above are taken from ChEMBL document CHEMBL1145405, “Synthesis, biochemical, and cellular evaluation of farnesyl monophosphate prodrugs as farnesyltransferase inhibitors” (J Med Chem, 2007).
